The text below walks through data of the array DNA melting data of Ke et al. (doi:10.1101/2024.01.08.574731).

The nature of data set [1]: folding enthalpy; higher = less favourable; fluorescence melt of hairpins on a sequencing array, two-state fit. The conditions noted are these: sodium 0.088 M. Put shortly: (§1)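 Folding enthalpy and melting temperature come from bootstrapped two-state fits to Cy3 fluorescence of library hairpins carrying annealed Cy3 and quencher oligos on a sequenced MiSeq flow cell. Imaging was done in 50 mM Na-HEPES pH 8.0, 25 mM NaCl, stepping by 2.5 °C up to 60 °C, and signals were normalised to pre-quench Cy3 and to control constructs. Results of four replicates were combined by inverse variance, and fitted temperatures were raised by 9.35 °C to match UV melts.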

Data set [2] can be described thus: melting temperature; fluorescence melt of hairpins on a sequencing array, two-state fit, raised by 9.35 °C to match UV melts. The note with it: sodium 0.088 M. In outline: as §1

In the case of GGGTCCGAAAGGACACCC ((((((....)))..))), the folding enthalpy in data set [1] is -11 kcal/mol. Moreover, the Tm in data set [2] was 55.5 °C.

Turning to GGGTCCGAAAGGAGCCCC ((((((....)))..))), the folding enthalpy in data set [1] was -11 kcal/mol. Moreover, the Tm in data set [2] came to 66.4 °C.

On to GGGTCCGAAAGGATGCCC ((((((....)))..))), for which the folding enthalpy in data set [1] is -24.3 kcal/mol. The Tm in data set [2] turned out to be 45.5 °C.

Consider GGGTCCGCGAAAGCGCCC (((..(((....)))))), for which, in data set [1], the folding enthalpy was -14.9 kcal/mol. In data set [2], the Tm was found to be 40 °C.

For GGGTCGCGAAAGCGCCC (((.(((....)))))), the folding enthalpy in data set [1] is -22.4 kcal/mol. Besides, in data set [2], the Tm turned out to be 65.3 °C.

In the case of GGGTCGGGAAACCGACTC (.(((((....))))).), the folding enthalpy in data set [1] was -14.4 kcal/mol. Further, the Tm in data set [2] was found to be 58.9 °C.

Regarding GGGTCGGGAAACCGGCCC (((.(((....))).))), the folding enthalpy in data set [1] was -36.3 kcal/mol. Besides, the Tm in data set [2] worked out at 67.1 °C.

As to GGGTCTACGAAAGTACCC (((..(((....)))))), the folding enthalpy in data set [1] is -22.5 kcal/mol. Also, the Tm in data set [2] came out at 40.1 °C.

Consider GGGTCTGAAAAGACCC ((((((....)))))), for which, in data set [1], the folding enthalpy is -26 kcal/mol. Also, the Tm in data set [2] is 68.4 °C.

In the case of GGGTCTGGAAACAAACCC ((((.((....)).)))), in data set [1], the folding enthalpy was -31.6 kcal/mol. The Tm in data set [2] amounted to 37.9 °C.

Consider GGGTCTGGAAACAGGCTC (.(.(((....))).).), for which the folding enthalpy in data set [1] is -23.2 kcal/mol. For the same sequence, the Tm in data set [2] turned out to be 39.9 °C.

On to GGGTCTGGAAACGGATCC ((.((.(....).)).)), for which the folding enthalpy in data set [1] was -33 kcal/mol. For the same sequence, in data set [2], the Tm came to 41.8 °C.

Consider GGGTGAACGAAAGTTCCC (((..(((....)))))), for which the folding enthalpy in data set [1] was -14.9 kcal/mol. Also, in data set [2], the Tm turned out to be 50.1 °C.

For the sequence GGGTGAGGAAACTCGCCC (((.(((....))).))), in data set [1], the folding enthalpy was -34 kcal/mol. In addition, in data set [2], the Tm amounted to 57.4 °C.

For the sequence GGGTGCGAAAGCAACCCC ((((((....)))..))), the folding enthalpy in data set [1] is -12.4 kcal/mol. Also, the Tm in data set [2] came to 66.6 °C.

As for GGGTGCGAAAGCACACCC ((((((....)))..))), the folding enthalpy in data set [1] is -10.4 kcal/mol. Also, in data set [2], the Tm was determined as 58.3 °C.

In the case of GGGTGCGAAAGCACGCCC ((((((....)))..))), in data set [1], the folding enthalpy is -10.2 kcal/mol. For the same sequence, in data set [2], the Tm turned out to be 55.3 °C.

Regarding GGGTGCGAAAGCAGGCCC ((((((....)))..))), in data set [1], the folding enthalpy was -18.2 kcal/mol. In addition, the Tm in data set [2] is 52.9 °C.

As to GGGTGCGAAAGCATACCC ((((((....)))..))), the folding enthalpy in data set [1] is -19.8 kcal/mol. In addition, in data set [2], the Tm amounted to 53.5 °C.

Regarding GGGTGCGGAAACGTACCC ((((.((....)).)))), the folding enthalpy in data set [1] was -41.5 kcal/mol. Also, in data set [2], the Tm was determined as 61.2 °C.

Take GGGTGCGGAAACGTGCCC (((..((....))..))): in data set [1], the folding enthalpy is -39.8 kcal/mol. In data set [2], the Tm was determined as 57.3 °C.

Turning to GGGTGGGGAAACCTGCCC (((..((....))..))), the folding enthalpy in data set [1] is -25.5 kcal/mol. In addition, the Tm in data set [2] was 49.7 °C.

For the sequence GGGTGTGCGAAAGCACCC (((..(((....)))))), the folding enthalpy in data set [1] was -11.3 kcal/mol. Besides, the Tm in data set [2] amounted to 56.6 °C.

Regarding GGGTGTGGAAACACACTC (.(((((....))))).), the folding enthalpy in data set [1] was -23.5 kcal/mol. Moreover, in data set [2], the Tm is 55.4 °C.

For the sequence GGGTGTGGAAACACATCC ((.((((....)))).)), the folding enthalpy in data set [1] is -26.4 kcal/mol. In data set [2], the Tm was 52.5 °C.

Take GGGTGTGGAAACATACCC ((((.((....)).)))): the folding enthalpy in data set [1] is -45.6 kcal/mol. Further, the Tm in data set [2] was found to be 52.1 °C.

For GGGTTACGAAAGTAGCCC (((.(((....))).))), the folding enthalpy in data set [1] is -45.7 kcal/mol. Further, in data set [2], the Tm was 59.6 °C.

In the case of GGGTTCGAAAGAAAGCCC ((((((....)))..))), the folding enthalpy in data set [1] is -16 kcal/mol. Besides, the Tm in data set [2] came out at 36 °C.

For the sequence GGGTTCGAAAGAACGCCC ((((((....)))..))), the folding enthalpy in data set [1] was -11.2 kcal/mol. The Tm in data set [2] worked out at 50 °C.

In the case of GGGTTCGAAAGAAGGCCC ((((((....)))..))), in data set [1], the folding enthalpy was -20.7 kcal/mol. The Tm in data set [2] came to 35.6 °C.

Turning to GGGTTCGGAAACGAACTC (.(((((....))))).), the folding enthalpy in data set [1] was -23.3 kcal/mol. Also, the Tm in data set [2] amounted to 53.8 °C.

On to GGGTTCGGAAACGGACTC (.((.((....)).)).), for which the folding enthalpy in data set [1] was -25.9 kcal/mol. Moreover, the Tm in data set [2] came out at 39.1 °C.

Consider GGGTTGCGAAAGCACCC (((.(((....)))))), for which the folding enthalpy in data set [1] was -23.7 kcal/mol. Besides, the Tm in data set [2] was determined as 62.9 °C.

Take GGGTTGCGAAAGCACCCC (((.(((....))).))): the folding enthalpy in data set [1] was -19.4 kcal/mol. Moreover, the Tm in data set [2] turned out to be 62.9 °C.

For the sequence GGGTTGGCGAAAGCCCCC (((..(((....)))))), the folding enthalpy in data set [1] was -15.3 kcal/mol. Moreover, the Tm in data set [2] turned out to be 46.3 °C.

Take GGGTTGGGAAACCAGTCC ((..(((....)))..)): the folding enthalpy in data set [1] was -16.4 kcal/mol. For the same sequence, in data set [2], the Tm was determined as 38 °C.
